We go through one compound from ChEMBL document CHEMBL1629465, “Efficient synthesis of novel 1,2,4-triazole fused acyclic and 21-28 membered macrocyclic and/or lariat macrocyclic oxaazathia crown compounds with potential antimicrobial activity” (2010).

The test system of one assay is Candida albicans. In words: Antimicrobial activity against Candida albicans RCMB 005003 at 2.5 mg/ml by agar diffusion technique. As to conditions: read-out: DIZ. It counts as functional. In short, it runs like this: (§1)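 Agar well diffusion. Test compounds and reference standard drugs were diluted to 5.0, 2.5 and 1.0 mg/mL and applied to 0.6 cm wells. Inhibition zone beyond the control was scored as 0 (no inhibition), + (0.1–0.5 cm), ++ (0.6–1.0 cm) or +++ (1.0–1.5 cm).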
Background: Agar diffusion results depend on both activity and mobility in agar.
Take `S=c1[nH]nc(-c2cccnc2)n1/N=C\c1ccccc1OCCCCOc1ccccc1/C=N\n1c(-c2cccnc2)n[nH]c1=S`: the zone of inhibition at 2500 µg/mL amounted to 0 mm.

Another assay concerns Escherichia coli. In words: Antimicrobial activity against Escherichia coli RCMB 103001 at 5 mg/ml by agar diffusion technique. As to conditions: read-out: DIZ. It counts as functional. The method, boiled down:
as §1
As for `S=c1[nH]nc(-c2cccnc2)n1/N=C\c1ccccc1OCCCCOc1ccccc1/C=N\n1c(-c2cccnc2)n[nH]c1=S`, the zone of inhibition at 5000 µg/mL was found to be 0 mm.

The next assay deals with Penicillium italicum. The assay can be described thus: Antimicrobial activity against Penicillium italicum RCMB 001018 at 5 mg/ml by agar diffusion technique. It counts as functional. As to conditions: read-out: DIZ. The method, boiled down: as §1
On to `S=c1[nH]nc(-c2cccnc2)n1/N=C\c1ccccc1OCCCCOc1ccccc1/C=N\n1c(-c2cccnc2)n[nH]c1=S`, for which the zone of inhibition at 5000 µg/mL came out at 1 mm.

A further assay has as its system Staphylococcus aureus. In words: Antimicrobial activity against Staphylococcus aureus RCMB 106001 at 1 mg/ml by agar diffusion technique. It counts as functional. As to conditions: read-out: DIZ. The method, boiled down: as §1
For the compound `S=c1[nH]nc(-c2cccnc2)n1/N=C\c1ccccc1OCCCCOc1ccccc1/C=N\n1c(-c2cccnc2)n[nH]c1=S`, the zone of inhibition at 1000 µg/mL stood at 0 mm.

The subject of a further assay is Pseudomonas aeruginosa. In words: Antimicrobial activity against Pseudomonas aeruginosa RCMB 102002 at 1 mg/ml by agar diffusion technique. As to conditions: read-out: DIZ. It counts as functional. The method, boiled down:
as §1
As to `S=c1[nH]nc(-c2cccnc2)n1/N=C\c1ccccc1OCCCCOc1ccccc1/C=N\n1c(-c2cccnc2)n[nH]c1=S`, the zone of inhibition at 1000 µg/mL turned out to be 0 mm.

Another assay has as its system Penicillium italicum. In words: Antimicrobial activity against Penicillium italicum RCMB 001018 at 1 mg/ml by agar diffusion technique. As to conditions: read-out: DIZ. It counts as functional. In short, it runs like this:
as §1
`S=c1[nH]nc(-c2cccnc2)n1/N=C\c1ccccc1OCCCCOc1ccccc1/C=N\n1c(-c2cccnc2)n[nH]c1=S`: the zone of inhibition at 1000 µg/mL stood at 1 mm.

For the next assay, the system named is Candida albicans. The assay can be described thus: Antimicrobial activity against Candida albicans RCMB 005003 at 5 mg/ml by agar diffusion technique. It counts as functional. As to conditions: read-out: DIZ. In short, it runs like this:
as §1
As for `S=c1[nH]nc(-c2cccnc2)n1/N=C\c1ccccc1OCCCCOc1ccccc1/C=N\n1c(-c2cccnc2)n[nH]c1=S`, the zone of inhibition at 5000 µg/mL was found to be 1 mm.

For a further assay, the system named is Candida albicans. In words: Antimicrobial activity against Candida albicans RCMB 005003 at 1 mg/ml by agar diffusion technique. It counts as functional. As to conditions: read-out: DIZ. In short, it runs like this: as §1
In the case of `S=c1[nH]nc(-c2cccnc2)n1/N=C\c1ccccc1OCCCCOc1ccccc1/C=N\n1c(-c2cccnc2)n[nH]c1=S`, the zone of inhibition at 1000 µg/mL worked out at 0 mm.

A further assay concerns Penicillium italicum. The assay can be described thus: Antimicrobial activity against Penicillium italicum RCMB 001018 at 2.5 mg/ml by agar diffusion technique. It counts as functional. As to conditions: read-out: DIZ. The method, boiled down:
as §1
Take `S=c1[nH]nc(-c2cccnc2)n1/N=C\c1ccccc1OCCCCOc1ccccc1/C=N\n1c(-c2cccnc2)n[nH]c1=S`: the zone of inhibition at 2500 µg/mL is 1 mm.

In another assay the test system is Syncephalastrum racemosum. In words: Antimicrobial activity against Syncephalastrum racemosum RCMB 016001 at 2.5 mg/ml by agar diffusion technique. It counts as functional. As to conditions: read-out: DIZ. In short, it runs like this: as §1
On to `S=c1[nH]nc(-c2cccnc2)n1/N=C\c1ccccc1OCCCCOc1ccccc1/C=N\n1c(-c2cccnc2)n[nH]c1=S`, for which the zone of inhibition at 2500 µg/mL turned out to be 1 mm.

Another assay deals with Aspergillus fumigatus. The assay can be described thus: Antimicrobial activity against Aspergillus fumigatus RCMB 002008 at 2.5 mg/ml by agar diffusion technique. It counts as functional. As to conditions: read-out: DIZ. In short, it runs like this: as §1
On to `S=c1[nH]nc(-c2cccnc2)n1/N=C\c1ccccc1OCCCCOc1ccccc1/C=N\n1c(-c2cccnc2)n[nH]c1=S`, for which the zone of inhibition at 2500 µg/mL came to 0 mm.

The test system of a further assay is Bacillus subtilis. The assay can be described thus: Antimicrobial activity against Bacillus subtilis RCMB 101001 at 5 mg/ml by agar diffusion technique. As to conditions: read-out: DIZ. It counts as functional. The method, boiled down:
as §1
On to `S=c1[nH]nc(-c2cccnc2)n1/N=C\c1ccccc1OCCCCOc1ccccc1/C=N\n1c(-c2cccnc2)n[nH]c1=S`, for which the zone of inhibition at 5000 µg/mL turned out to be 0 mm.

The next assay has as its system Pseudomonas aeruginosa. The assay can be described thus: Antimicrobial activity against Pseudomonas aeruginosa RCMB 102002 at 2.5 mg/ml by agar diffusion technique. It counts as functional. As to conditions: read-out: DIZ. The method, boiled down: as §1
`S=c1[nH]nc(-c2cccnc2)n1/N=C\c1ccccc1OCCCCOc1ccccc1/C=N\n1c(-c2cccnc2)n[nH]c1=S`: the zone of inhibition at 2500 µg/mL was found to be 1 mm.

The subject of another assay is Bacillus subtilis. In words: Antimicrobial activity against Bacillus subtilis RCMB 101001 at 2.5 mg/ml by agar diffusion technique. It counts as functional. As to conditions: read-out: DIZ. In short, it runs like this: as §1
For the compound `S=c1[nH]nc(-c2cccnc2)n1/N=C\c1ccccc1OCCCCOc1ccccc1/C=N\n1c(-c2cccnc2)n[nH]c1=S`, the zone of inhibition at 2500 µg/mL was 0 mm.

Another assay has as its system Syncephalastrum racemosum. In words: Antimicrobial activity against Syncephalastrum racemosum RCMB 016001 at 1 mg/ml by agar diffusion technique. It counts as functional. As to conditions: read-out: DIZ. In short, it runs like this: as §1
`S=c1[nH]nc(-c2cccnc2)n1/N=C\c1ccccc1OCCCCOc1ccccc1/C=N\n1c(-c2cccnc2)n[nH]c1=S`: the zone of inhibition at 1000 µg/mL came out at 0 mm.

Another assay has as its system Staphylococcus aureus. In words: Antimicrobial activity against Staphylococcus aureus RCMB 106001 at 5 mg/ml by agar diffusion technique. It counts as functional. As to conditions: read-out: DIZ. The method, boiled down: as §1
On to `S=c1[nH]nc(-c2cccnc2)n1/N=C\c1ccccc1OCCCCOc1ccccc1/C=N\n1c(-c2cccnc2)n[nH]c1=S`, for which the zone of inhibition at 5000 µg/mL was found to be 1 mm.

For the next assay, the system named is Aspergillus fumigatus. In words: Antimicrobial activity against Aspergillus fumigatus RCMB 002008 at 1 mg/ml by agar diffusion technique. It counts as functional. As to conditions: read-out: DIZ. In short, it runs like this:
as §1
Consider `S=c1[nH]nc(-c2cccnc2)n1/N=C\c1ccccc1OCCCCOc1ccccc1/C=N\n1c(-c2cccnc2)n[nH]c1=S`, for which the zone of inhibition at 1000 µg/mL came to 0 mm.

The next assay has as its system Staphylococcus aureus. The assay can be described thus: Antimicrobial activity against Staphylococcus aureus RCMB 106001 at 2.5 mg/ml by agar diffusion technique. It counts as functional. As to conditions: read-out: DIZ. The method, boiled down:
as §1
In the case of `S=c1[nH]nc(-c2cccnc2)n1/N=C\c1ccccc1OCCCCOc1ccccc1/C=N\n1c(-c2cccnc2)n[nH]c1=S`, the zone of inhibition at 2500 µg/mL was 0 mm.

The subject of the next assay is Bacillus subtilis. In words: Antimicrobial activity against Bacillus subtilis RCMB 101001 at 1 mg/ml by agar diffusion technique. It counts as functional. As to conditions: read-out: DIZ. In short, it runs like this: as §1
As to `S=c1[nH]nc(-c2cccnc2)n1/N=C\c1ccccc1OCCCCOc1ccccc1/C=N\n1c(-c2cccnc2)n[nH]c1=S`, the zone of inhibition at 1000 µg/mL turned out to be 0 mm.

For a further assay, the system named is Escherichia coli. In words: Antimicrobial activity against Escherichia coli RCMB 103001 at 1 mg/ml by agar diffusion technique. As to conditions: read-out: DIZ. It counts as functional. The method, boiled down:
as §1
For the compound `S=c1[nH]nc(-c2cccnc2)n1/N=C\c1ccccc1OCCCCOc1ccccc1/C=N\n1c(-c2cccnc2)n[nH]c1=S`, the zone of inhibition at 1000 µg/mL came out at 0 mm.

A further assay deals with Escherichia coli. In words: Antimicrobial activity against Escherichia coli RCMB 103001 at 2.5 mg/ml by agar diffusion technique. As to conditions: read-out: DIZ. It counts as functional. In short, it runs like this:
as §1
As to `S=c1[nH]nc(-c2cccnc2)n1/N=C\c1ccccc1OCCCCOc1ccccc1/C=N\n1c(-c2cccnc2)n[nH]c1=S`, the zone of inhibition at 2500 µg/mL turned out to be 0 mm.

The test system of the next assay is Aspergillus fumigatus. The assay can be described thus: Antimicrobial activity against Aspergillus fumigatus RCMB 002008 at 5 mg/ml by agar diffusion technique. It counts as functional. As to conditions: read-out: DIZ. The method, boiled down:
as §1
`S=c1[nH]nc(-c2cccnc2)n1/N=C\c1ccccc1OCCCCOc1ccccc1/C=N\n1c(-c2cccnc2)n[nH]c1=S`: the zone of inhibition at 5000 µg/mL turned out to be 0 mm.

A further assay has as its system Syncephalastrum racemosum. In words: Antimicrobial activity against Syncephalastrum racemosum RCMB 016001 at 5 mg/ml by agar diffusion technique. It counts as functional. As to conditions: read-out: DIZ. In short, it runs like this: as §1
Regarding `S=c1[nH]nc(-c2cccnc2)n1/N=C\c1ccccc1OCCCCOc1ccccc1/C=N\n1c(-c2cccnc2)n[nH]c1=S`, the zone of inhibition at 5000 µg/mL turned out to be 1 mm.

In a further assay the test system is Pseudomonas aeruginosa. In words: Antimicrobial activity against Pseudomonas aeruginosa RCMB 102002 at 5 mg/ml by agar diffusion technique. It counts as functional. As to conditions: read-out: DIZ. The method, boiled down:
as §1
As to `S=c1[nH]nc(-c2cccnc2)n1/N=C\c1ccccc1OCCCCOc1ccccc1/C=N\n1c(-c2cccnc2)n[nH]c1=S`, the zone of inhibition at 5000 µg/mL is 1 mm.
